# Compound activity: PubChem, Broad Institute
# GASC1 inh = blocks human GASC-1 (KDM4C) demethylase activity | Q9H3R0 | GST-KDM4C 2-372, H3K9me3 peptide, LANCE TR-FRET | inhibition, % at 12.5 µM | 0.15% of 96,000 active | AID 720574;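 active means mean replicate inhibition above about 25%, with at least 55% of replicates also reaching it, limit read from the data, passing the limit was not always enough; inconclusive means only one of those two conditions met; inactive means neither condition met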
# Target sequence (Q9H3R0 2-372 limits assumed): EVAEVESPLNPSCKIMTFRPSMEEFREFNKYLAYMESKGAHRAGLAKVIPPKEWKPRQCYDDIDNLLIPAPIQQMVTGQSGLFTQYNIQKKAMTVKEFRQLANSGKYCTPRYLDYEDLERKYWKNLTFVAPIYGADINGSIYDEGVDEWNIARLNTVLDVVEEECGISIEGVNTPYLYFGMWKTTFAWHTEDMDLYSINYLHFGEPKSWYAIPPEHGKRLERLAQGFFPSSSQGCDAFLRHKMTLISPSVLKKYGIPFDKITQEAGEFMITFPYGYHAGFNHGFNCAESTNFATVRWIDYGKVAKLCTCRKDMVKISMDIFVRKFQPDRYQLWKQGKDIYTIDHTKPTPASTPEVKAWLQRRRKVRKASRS
#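 Test system: N-terminal GST-fused human GASC-1 (KDM4C) fragment, residues 2-372; quantity: GASC-1 enzyme at 10 nM final in reaction; dosing: single dose; schedule: 30 min demethylation and 1 h detection at room temperature; signal: LANCE TR-FRET, excitation 340 nm, emissions 618 and 671 nm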
# T cruzi growth-1 = blocks T. cruzi growth in NIH3T3 culture | T. cruzi beta-gal in NIH3T3, GalScreen luminescence, 90 h | inhibition, % at 8.34 µM | 5.9% of 77,000 active;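 active means mean inhibition above about 93%, with at least 55% of replicates each passing it, limit read from the data, passing the limit was not always enough; inconclusive means only one of those two conditions holds; inactive means neither condition holds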
# IDH1 R132H inh = blocks human IDH1 R132H reductase activity. diaphorase/resazurin fluorescence, 60 min. 0.18% of 70,000 active. O75874. inhibition, % at 10 µM. AID 624101; in the data active means inhibition above about 34%; inconclusive means no clear call, values can overlap the other calls; inactive means below about 11%;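 further: 0% = DMSO and 100% = no enzyme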
# T cruzi growth-2 = inhibitors of T. cruzi proliferation | shares compounds with T cruzi growth-1 | T. cruzi beta-gal in NIH3T3, GalScreen luminescence, 90 h | inhibition, % at 8.35 µM | 72% of 5,600 active | AID 651739;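 active means mean replicate inhibition above about 95% and at least 55% of replicates individually reaching it, limit read from the data; inconclusive means only one of the two criteria is met; inactive means neither criterion is met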
# T cruzi growth-3 = blocks T. cruzi growth in NIH3T3 host cells; shares compounds with T cruzi growth-1; T. cruzi beta-gal in NIH3T3, GalScreen luminescence, 90 h; inhibition, % at 2.09 µM; 21% of 5,600 active; AID 651740;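 active means mean inhibition above about 95%, with at least 55% of replicates also reaching it, limit read from the data; inconclusive means meets just one of the two conditions; inactive means meets neither condition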;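 further: plate controls were neutral control median for no effect and positive control median for full effect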
# 3T3 cytotox = kills mouse NIH/3T3 fibroblasts. cytotoxicity (signal decrease), % at 8.35 µM. 14% of 5,600 active. NIH/3T3 viability, CellTiter-Glo ATP luminescence, 90 h. shares compounds with T cruzi growth-1;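 active means mean signal decrease across replicates above about 35% based on untreated-well scatter, with enough replicates individually passing, limit read from the data; inconclusive means no rule stated though some were filed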;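 further: 0% = median of neutral control wells and 100% = median of positive control wells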
# 3T3 cytotox 2 = NIH/3T3 (mouse) viability loss; shares compounds with T cruzi growth-1; AID 651744; inhibition, % at 24.9 µM; 56% of 5,600 active; NIH/3T3 viability, CellTiter-Glo ATP luminescence, 90 h;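 active means mean loss of cell viability signal at or above a set limit, and enough replicates individually reaching it; inconclusive means meets only the mean limit or only the replicate share; inactive means meets neither condition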;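 further: 0% = median of neutral control wells and 100% = median of positive control wells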
# Starred values were filed as active, the others as inactive; ? = inconclusive; nt = no result given. The sample as a whole holds a higher share of hits than the screen did.
SMILES,GASC1 inh,T cruzi growth-1,IDH1 R132H inh,T cruzi growth-2,T cruzi growth-3,3T3 cytotox,3T3 cytotox 2
CCn1c(SCC(=O)Nc2c(C)cc(C)cc2C)nnc1-c1ccc(Br)cc1,nt,nt,0,nt,nt,nt,nt
C[C@@H]1CCCCO[C@@H](CN(C)CC2CC2)[C@@H](C)CN([C@H](C)CO)C(=O)c2cc(NC(=O)Nc3ccc(C(F)(F)F)cc3)ccc2O1,-1,98*,1,99*,107*,32,101*
COc1cc(CO)cc(I)c1OCc1cccc(C(=O)O)c1,nt,nt,0,nt,nt,nt,nt
COC(=O)c1ccccc1NC(=O)COc1ccc(Br)cc1C,nt,nt,0,nt,nt,nt,nt
CC1(C)CC(n2c(SCC(N)=O)nc3c(c2=O)C2(CCCCC2)Cc2ccccc2-3)CCO1 (centres undefined),nt,nt,0,nt,nt,nt,nt
CN(C)CC#Cc1ccc([C@@H]2[C@H]3CN(C(=O)Nc4cc(F)ccc4F)CCCCN3[C@H]2CO)cc1,3,117*,nt,43,-30,?,103*
COC(=O)c1cc(OC)c(OC)cc1NC(=O)COc1ccc(Br)cc1Cl,nt,nt,0,nt,nt,nt,nt
COc1ccccc1CN1C[C@@H](C)[C@H](OC)CN(C)C(=O)c2cc(NC(=O)Nc3ccccc3OC)ccc2OC[C@H]1C,0,20,0,nt,nt,nt,nt
CC(=O)Nc1ccc(-c2nnc(SCC(=O)Nc3ccc(Cl)cc3Cl)n2C)cc1,nt,nt,0,nt,nt,nt,nt
O=C(Nc1cccc(F)c1)N1CCCCN2[C@H](C1)[C@H](c1ccc(C#CC3CC3)cc1)[C@@H]2CO,-1,118*,nt,110*,87,10,11
COc1cccc(NC(=O)N(C)C[C@H]2Oc3cc(C#Cc4ccncc4)ccc3S(=O)(=O)N([C@@H](C)CO)C[C@H]2C)c1,-2,77,-4,nt,nt,nt,nt
COC(=O)c1cc(OC)c(OC)cc1NC(=O)C(C)Oc1ccc(Br)cc1 (centres undefined),nt,nt,0,nt,nt,nt,nt
COc1cc(OC)c(C2=NOC(C(=O)NCc3ccco3)C2)cc1Cl (centres undefined),nt,nt,0,nt,nt,nt,nt
Cc1cc(C(F)(F)F)nn1CCCNC(=O)c1cc(-c2cccnc2)nc2ccc(Cl)cc12,nt,nt,3,nt,nt,nt,nt
CN(C)C(=O)c1ccc(-c2ccc([C@@H]3[C@H](CO)N4CCCCN(C(=O)C5CCC5)C[C@@H]34)cc2)cc1,nt,106*,nt,103*,?,16,13
CCc1cnc(N2[C@@H](C#N)[C@H](c3ccc(C#Cc4ccccc4F)cc3)[C@@H]2CO)s1,-1,110*,nt,105*,94,11,2
O=C(N/N=C/c1ccc(OCCO)cc1)c1ccccn1,nt,nt,0,nt,nt,nt,nt
O=C(OCC1OC(Oc2ccc(O)cc2COC(=O)C2(O)C(O)CCC2(O)C(=O)O)C(O)C(O)C1O)c1ccccc1 (centres undefined),nt,nt,1,nt,nt,nt,nt
COc1ccc(-c2ccc([C@@H]3[C@@H](CO)N(C(=O)NC4CCCC4)[C@H]3C#N)cc2)cc1,-2,?,nt,30,-5,-2,-12
COc1cc(CN2CC3(CN(C(=O)c4cccnc4)C3)c3c([nH]c4cc(OC)ccc34)[C@H]2CO)cc(OC)c1,3,nt,nt,nt,nt,nt,nt
C=CCn1c2ccccc2c2nnc(SCc3ccccc3F)nc21,nt,nt,0,nt,nt,nt,nt
COc1cccc(-c2ccc([C@H]3[C@H]4CN(C(=O)NC(C)C)CCCCN4[C@H]3CO)cc2)c1,0,91,nt,nt,nt,nt,nt
C[C@H](CO)N1C[C@H](C)[C@@H](CN(C)S(=O)(=O)c2ccc(Cl)cc2)OCCCC[C@H](C)Oc2ccc(NS(=O)(=O)c3cccs3)cc2C1=O,1,84,nt,nt,nt,nt,nt
C[C@@H]1CN([C@H](C)CO)C(=O)c2cc(NC(=O)NC3CCCCC3)ccc2O[C@H]1CN(C)Cc1ccc(Cl)c(Cl)c1,0,93*,2,106*,-22,20,13
Cc1ccc(-c2ccc3c(c2)O[C@H](CN(C)Cc2ccc(F)cc2)[C@@H](C)CN([C@H](C)CO)S3(=O)=O)cc1,0,98*,0,102*,100*,46*,104*
SMILES,GASC1 inh,T cruzi growth-1,IDH1 R132H inh,T cruzi growth-2,T cruzi growth-3,3T3 cytotox,3T3 cytotox 2
CC(Oc1cccc(Br)c1)C(=O)NCc1ccco1 (centres undefined),nt,nt,0,nt,nt,nt,nt
CC(C)(C)NC(=O)c1ccccc1SCc1ccc(F)cc1,nt,nt,0,nt,nt,nt,nt
COc1ccc(CN(C)C[C@H]2OCCCC[C@@H](C)Oc3ccc(NC(=O)Nc4cccc5ccccc45)cc3C(=O)N([C@@H](C)CO)C[C@H]2C)cc1,-7,122,nt,nt,nt,nt,nt
N#C[C@@H]1[C@@H](c2ccc(C3=CCCC3)cc2)[C@H](CO)N1C(=O)c1cccc(F)c1,-4,62,nt,nt,nt,nt,nt
C[C@@H]1CCCCO[C@H](CN(C)C(=O)Nc2ccc(C(F)(F)F)cc2)[C@H](C)CN([C@@H](C)CO)C(=O)c2cc(NS(=O)(=O)c3cccs3)ccc2O1,20,81,0,nt,nt,nt,nt
Cc1cc(Cl)c(S(=O)(=O)Nc2cccnc2)cc1OCC(N)=O,nt,nt,0,nt,nt,nt,nt
C[C@@H]1CN([C@@H](C)CO)C(=O)c2cccc(NC(=O)c3ccncc3)c2O[C@H]1CN(C)Cc1ccc2c(c1)OCO2,3,103*,0,97*,92,-3,27*
CC(C)C#Cc1ccc2c(c1)O[C@H](CN(C)C(=O)c1cccnc1)[C@@H](C)CN([C@H](C)CO)S2(=O)=O,3,92,0,nt,nt,nt,nt
C[C@@H]1CN([C@H](C)CO)S(=O)(=O)c2ccc(/C=C/c3ccccc3)cc2O[C@@H]1CN(C)Cc1cncnc1,-7,90,0,nt,nt,nt,nt
Cc1noc(C)c1NC(=O)Nc1ccc2c(c1)C(=O)N([C@H](C)CO)C[C@H](C)[C@H](CN(C)C(=O)Cc1ccccc1)OCCCC[C@H](C)O2,0,106*,nt,35,23,-8,-13
Cc1ccc([N+](=O)[O-])cc1NC(=O)CSc1nnnn1-c1ccccc1,nt,nt,0,nt,nt,nt,nt
C[C@H]1CN([C@@H](C)CO)C(=O)c2ccccc2-c2ccccc2CO[C@H]1CN(C)C(=O)Nc1ccnc(N2CCOCC2)c1,1,105*,nt,101*,77,6,33*
C[C@H](CO)N1C[C@H](C)[C@H](CN(C)Cc2ccc(C(F)(F)F)cc2)OCCCC[C@H](C)Oc2ccc(NC(=O)C3CCCCC3)cc2C1=O,0,99*,1,?,111*,-23,55*
CC(C)(C)Sc1nc2ccccc2[nH]c1=S,nt,nt,14,nt,nt,nt,nt
O=C(c1ccccc1)N1CC[C@@H]2[C@H](CO)Nc3ccc(-c4ccccc4F)cc3[C@@H]21,-2,103*,nt,108*,88,11,26*
C[C@@H]1CN([C@H](C)CO)C(=O)c2cc(-c3cccnc3)cnc2O[C@H]1CN(C)Cc1ccc(Oc2ccccc2)cc1,6,89,-1,nt,nt,nt,nt
